Here are results for eleven molecules from ChEMBL document CHEMBL4339190, “2,6-Disubstituted imidazo[2,1-b][1,3,4]thiadiazole derivatives as potent staphylococcal biofilm inhibitors” (Eur J Med Chem, 2019).

The source made the active and inactive calls. The rule behind the calls is not given here. Bounds are passed on as bounds.

Data set [1] has as its system Pseudomonas aeruginosa. The data set can be described thus: Antibiofilm activity against Pseudomonas aeruginosa ATCC 15442 assessed as inhibition of biofilm formation at 100 ug/ml incubated for 24 hrs by crystal violet-staining based assay. The data set is classed as functional. The following applies: ATCC 15442, 24 h.
The subject of data set [2] is Staphylococcus epidermidis. As to the kind of experiment: Antimicrobial activity against Staphylococcus epidermidis ATCC 12228 assessed as growth inhibition of planktonic forms incubated for 24 hrs. The format is organism-based. The note with it: in vitro. In short, it runs like this:
(§1)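 Broth microdilution in tryptic soy broth. Two-fold series 100 to 0.75 μg/mL made from a 1 mg/mL stock in 0.9% NaCl. Inoculum ~10⁶ cfu/mL taken from a 24 h culture, 37 °C 24 h.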

The test system of data set [3] is Staphylococcus aureus. As to the kind of experiment: Antibiofilm activity against Staphylococcus aureus ATCC 6538 incubated for 24 hrs by crystal violet-staining based assay. The format is functional. The essentials:
(§2)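 Biofilm prevention: 0.5 McFarland inoculum (2.5 µL) in 100 µL TSB with 2% w/v glucose, compound present from the start over 100–0.1 µg/mL, 37 °C 24 h. Washed with PBS, stained 0.1% w/v crystal violet 30 min, eluted with 33% v/v acetic acid, read at 570 nm. BIC50 (50% inhibition versus untreated control) derived by linear regression; triplicate, repeated at least twice.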

Data set [4] deals with Pseudomonas aeruginosa. The data set can be described thus: Antimicrobial activity against Pseudomonas aeruginosa ATCC 15442 assessed as growth inhibition of planktonic forms incubated for 24 hrs. The data set is classed as organism-based. The following applies: in vitro. In short, it runs like this:
as §1

For data set [5], the system named is Escherichia coli. The data set can be described thus: Antibiofilm activity against Escherichia coli ATCC 25922 assessed as inhibition of biofilm formation at 100 ug/ml incubated for 24 hrs by crystal violet-staining based assay. The format is functional. The note with it: ATCC 25922, 24 h.
The test system of data set [6] is Staphylococcus aureus. The data set can be described thus: Antibiofilm activity against Staphylococcus aureus ATCC 25923 assessed as inhibition of biofilm formation at 100 ug/ml incubated for 24 hrs by crystal violet-staining based assay. The following applies: ATCC 25923, 24 h. The format is functional.
The subject of data set [7] is Staphylococcus epidermidis. As to the kind of experiment: Antibiofilm activity against Staphylococcus epidermidis ATCC 12228 incubated for 24 hrs by crystal violet-staining based assay. The data set is classed as functional. The essentials:
as §2

The test system of data set [8] is Staphylococcus aureus. The data set can be described thus: Antimicrobial activity against Staphylococcus aureus ATCC 6538 assessed as growth inhibition of planktonic forms incubated for 24 hrs. The format is organism-based. The note with it: in vitro. In short, it runs like this:
as §1

Data set [9] deals with Staphylococcus aureus. As to the kind of experiment: Antimicrobial activity against Staphylococcus aureus ATCC 25923 assessed as growth inhibition of planktonic forms incubated for 24 hrs. The format is organism-based. The note with it: in vitro. The essentials: as §1
Data set [10] deals with Escherichia coli. The data set can be described thus: Antimicrobial activity against Escherichia coli ATCC 25922 assessed as growth inhibition of planktonic forms incubated for 24 hrs. The data set is classed as organism-based. The following applies: in vitro. In short, it runs like this:
as §1

Data set [11] relates to Staphylococcus aureus. The data set can be described thus: Antibiofilm activity against Staphylococcus aureus ATCC 6538 assessed as inhibition of biofilm formation at 100 ug/ml incubated for 24 hrs by crystal violet-staining based assay. The following applies: ATCC 6538, 24 h. The data set is classed as functional.
Data set [12] deals with Escherichia coli. As to the kind of experiment: Antibiofilm activity against Escherichia coli ATCC 25922 incubated for 24 hrs by crystal violet-staining based assay. The format is functional. In short, it runs like this: as §2
Data set [13] has as its system Staphylococcus aureus. As to the kind of experiment: Antibiofilm activity against Staphylococcus aureus ATCC 25923 incubated for 24 hrs by crystal violet-staining based assay. The format is functional. The essentials:
as §2

For a further data set, the system named is Bacteria. The data set can be described thus: Inhibition of recombinant bacterial SrtA at 100 uM using 5-FAM/QXL 520 Sortase as substrate preincubated for 10 mins followed by substrate addition and measured every 5 mins for 60 mins by fluorescence assay. The essentials:
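FRET kit assay: 2.5 µg/ml recombinant SrtA, 4 µM fluorescent peptide substrate, compound at 100 µM in 1% DMSO. Compound and enzyme added first, then substrate. Fluorescence (Ex/Em 490/520 nm) recorded every 5 min for 60 min. Substrate without enzyme served as negative control and 4-(hydroxymercuri)benzoic acid as positive control.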

Data set [14] concerns Pseudomonas aeruginosa. As to the kind of experiment: Antibiofilm activity against Pseudomonas aeruginosa ATCC 15442 incubated for 24 hrs by crystal violet-staining based assay. The format is functional. In short, it runs like this:
as §2

Broadly, the inhibition is how much of the control response was suppressed. With `Cn1cc(-c2nn3cc(-c4ccc([N+](=O)[O-])cc4)nc3s2)c2cc(Cl)ccc21`, the inhibition at 100 µg/mL in the data set on Pseudomonas aeruginosa [1], with Escherichia coli [5] and with Staphylococcus aureus [6] was less than 15% throughout. The MIC (in data set [2]; in the data set on Pseudomonas aeruginosa [4]; with Staphylococcus aureus [8]; with Staphylococcus aureus [9]; in the data set with Escherichia coli [10]) was greater than 100 µg/mL in each case. The MBIC50 in the data set with Staphylococcus aureus [3] worked out at 33 µM; in data set [7] it was 78 µM. Further, the inhibition result (with Staphylococcus aureus [3]; in data set [7]) was “Dose-dependent effect” each time.

Turning to `Br.COc1cccc(-c2cn3nc(-c4cn(C)c5ccc(Cl)cc45)sc3n2)c1`, the inhibition at 100 µg/mL in the data set on Pseudomonas aeruginosa [1], in the data set on Escherichia coli [5], in the data set on Staphylococcus aureus [6] and in the data set on Staphylococcus aureus [11] was less than 15% in each case. The MIC (in [2]; with Pseudomonas aeruginosa [4]; with Staphylococcus aureus [8]; in the data set with Staphylococcus aureus [9]; in the data set on Escherichia coli [10]) was greater than 100 µg/mL throughout. The same molecule had an MBIC50 in data set [7] of 23.9 µM. In addition, the inhibition result in data set [7] was “Dose-dependent effect”.

For `Cn1cc(-c2nn3cc(-c4ccccc4)nc3s2)c2cc(Cl)ccc21`, the inhibition at 100 µg/mL with Pseudomonas aeruginosa [1], in the data set with Escherichia coli [5], with Staphylococcus aureus [6] and in the data set with Staphylococcus aureus [11] was less than 15% in each case. Moreover, the MIC (in data set [2]; with Pseudomonas aeruginosa [4]; in the data set on Staphylococcus aureus [8]; in the data set on Staphylococcus aureus [9]; with Escherichia coli [10]) was greater than 100 µg/mL throughout. This molecule yielded an MBIC50 in data set [7] of 36.5 µM. For the same molecule, the inhibition result in [7] was “Dose-dependent effect”.

Turning to `Br.COc1ccc(OC)c(-c2cn3nc(-c4c[nH]c5ccc(Cl)cc45)sc3n2)c1`, the MBIC50 was found to be 91.5 µM in the data set on Escherichia coli [12], 0.5 µM in the data set with Staphylococcus aureus [3], 18.9 µM in [7] and 24.2 µM in the data set on Staphylococcus aureus [13]. Also, the inhibition result (in the data set with Escherichia coli [12]; in the data set on Staphylococcus aureus [3]; in data set [7]; in the data set with Staphylococcus aureus [13]) was “Dose-dependent effect” each time. Besides, in the data set on Pseudomonas aeruginosa [1], the inhibition at 100 µg/mL was less than 15%. The MIC (in [2]; in the data set with Pseudomonas aeruginosa [4]; with Staphylococcus aureus [8]; in the data set on Staphylococcus aureus [9]; in the data set with Escherichia coli [10]) was greater than 100 µg/mL each time. The MBIC90 in the data set on Staphylococcus aureus [3] turned out to be 16.2 µg/mL. In the data set on Bacteria, the inhibition entry is “inactive”.

For the molecule `Br.COc1cccc(-c2cn3nc(-c4cn(C)c5ccccc45)sc3n2)c1`, the inhibition at 100 µg/mL in the data set on Pseudomonas aeruginosa [1] and with Escherichia coli [5] was less than 15% throughout. Further, the MIC (in data set [2]; in the data set on Pseudomonas aeruginosa [4]; in the data set with Staphylococcus aureus [8]; with Staphylococcus aureus [9]; in the data set on Escherichia coli [10]) was greater than 100 µg/mL throughout. The MBIC50 in the data set on Staphylococcus aureus [3] stood at 28 µM; in data set [7], 41.9 µM; in the data set on Staphylococcus aureus [13] it was 1.8 µM. Moreover, the inhibition entry (in the data set on Staphylococcus aureus [3]; in data set [7]; with Staphylococcus aureus [13]) was “Dose-dependent effect” throughout. In the data set on Staphylococcus aureus [13], this molecule yielded an MBIC90 of 23.3 µg/mL. Besides, in the data set with Bacteria, the inhibition entry was “inactive”.

`Cn1cc(-c2nn3cc(-c4ccc(F)cc4)nc3s2)c2cc(Cl)ccc21`: the inhibition at 100 µg/mL with Pseudomonas aeruginosa [1], with Escherichia coli [5] and in the data set on Staphylococcus aureus [6] was less than 15% throughout. Also, the MIC (in data set [2]; in the data set with Pseudomonas aeruginosa [4]; in the data set on Staphylococcus aureus [8]; in the data set with Staphylococcus aureus [9]; with Escherichia coli [10]) was greater than 100 µg/mL throughout. The MBIC50 worked out at 50.4 µM in the data set with Staphylococcus aureus [3] and 17 µM in data set [7]. In addition, the inhibition result (in the data set with Staphylococcus aureus [3]; in [7]) was “Dose-dependent effect” each time.

Take `Cn1cc(-c2nn3cc(-c4ccc(C(F)(F)F)cc4)nc3s2)c2ccccc21`: the MBIC50 entry (in the data set with Escherichia coli [12]; with Staphylococcus aureus [3]; in [7]; with Staphylococcus aureus [13]; in the data set on Pseudomonas aeruginosa [14]) was “inactive” throughout. In addition, the MIC (in data set [2]; in the data set with Pseudomonas aeruginosa [4]; with Staphylococcus aureus [8]; with Staphylococcus aureus [9]; in the data set with Escherichia coli [10]) was greater than 100 µg/mL each time.

As for `Br.Cn1cc(-c2nn3cc(-c4ccccc4)nc3s2)c2cc(Br)ccc21`, the inhibition at 100 µg/mL with Pseudomonas aeruginosa [1], with Escherichia coli [5], in the data set on Staphylococcus aureus [6] and in the data set with Staphylococcus aureus [11] was less than 15% each time. Also, the MIC (in data set [2]; with Pseudomonas aeruginosa [4]; with Staphylococcus aureus [8]; in the data set with Staphylococcus aureus [9]; in the data set on Escherichia coli [10]) was greater than 100 µg/mL throughout. Moreover, the MBIC50 in data set [7] worked out at 21.6 µM. The inhibition result in [7] was “Dose-dependent effect”.

Take `Br.COc1cccc(-c2cn3nc(-c4c[nH]c5ccc(Br)cc45)sc3n2)c1`: the MBIC50 entry (in the data set with Escherichia coli [12]; with Staphylococcus aureus [3]; in data set [7]; with Staphylococcus aureus [13]; with Pseudomonas aeruginosa [14]) was “inactive” throughout. Further, the MIC (in data set [2]; in the data set with Pseudomonas aeruginosa [4]; with Staphylococcus aureus [8]; in the data set on Staphylococcus aureus [9]; in the data set with Escherichia coli [10]) was greater than 100 µg/mL throughout.

Take `Br.Fc1ccc(-c2cn3nc(-c4c[nH]c5ccc(Br)cc45)sc3n2)cc1`: the MBIC50 entry (with Escherichia coli [12]; in the data set on Staphylococcus aureus [3]; in data set [7]; in the data set with Staphylococcus aureus [13]; with Pseudomonas aeruginosa [14]) was “inactive” each time. The MIC (in [2]; in the data set on Pseudomonas aeruginosa [4]; with Staphylococcus aureus [8]; in the data set on Staphylococcus aureus [9]; in the data set with Escherichia coli [10]) was greater than 100 µg/mL in each case.

For `Cn1cc(-c2nn3cc(-c4ccc([N+](=O)[O-])cc4)nc3s2)c2ccccc21`, the MBIC50 was 34.3 µM with Escherichia coli [12]; 3 µM in the data set with Staphylococcus aureus [3]; 21 µM in data set [7]; 21 µM in the data set with Staphylococcus aureus [13]; 30.1 µM in the data set with Pseudomonas aeruginosa [14]. Moreover, the inhibition result (in the data set with Escherichia coli [12]; with Staphylococcus aureus [3]; in data set [7]; with Staphylococcus aureus [13]; in the data set with Pseudomonas aeruginosa [14]) was “Dose-dependent effect” throughout. The MIC (in [2]; with Pseudomonas aeruginosa [4]; in the data set on Staphylococcus aureus [8]; with Staphylococcus aureus [9]; with Escherichia coli [10]) was greater than 100 µg/mL in each case.
